For test [1], the target named is T1, Prostaglandin G/H synthase 1 (Ovis aries, UniProt P05979).
T1 sequence (P05979 whole entry): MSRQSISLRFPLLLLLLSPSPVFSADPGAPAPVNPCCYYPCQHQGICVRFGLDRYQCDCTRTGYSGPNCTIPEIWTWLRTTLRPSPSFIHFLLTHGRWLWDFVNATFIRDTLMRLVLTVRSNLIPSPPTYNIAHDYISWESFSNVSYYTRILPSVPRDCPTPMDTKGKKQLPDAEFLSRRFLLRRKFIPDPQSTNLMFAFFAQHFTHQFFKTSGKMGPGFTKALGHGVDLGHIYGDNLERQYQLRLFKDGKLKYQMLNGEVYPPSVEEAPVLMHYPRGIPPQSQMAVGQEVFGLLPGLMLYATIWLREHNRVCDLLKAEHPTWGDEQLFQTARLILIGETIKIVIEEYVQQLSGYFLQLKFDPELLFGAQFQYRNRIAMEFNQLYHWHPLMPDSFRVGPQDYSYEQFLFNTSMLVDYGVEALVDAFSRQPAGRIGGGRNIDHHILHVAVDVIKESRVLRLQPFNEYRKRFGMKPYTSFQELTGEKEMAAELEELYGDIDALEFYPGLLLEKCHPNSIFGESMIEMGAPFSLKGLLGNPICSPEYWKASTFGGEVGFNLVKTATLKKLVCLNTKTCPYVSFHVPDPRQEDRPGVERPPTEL
The experiment in a line: Antagonist activity at ovine COX-1.

The target in test [2] is T2, Prostaglandin G/H synthase 1 (Ovis aries) (UniProt P05979).
T2 sequence (whole entry): T1 sequence (P05979 whole entry)
The experiment in a line: […] at ovine COX-1 at 10 uM relative to control. Set-up: scale not given: the % may be the effect or the level left. Summed up: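 Ovine COX-1 activity measured with a commercial kit, following the manufacturer's protocol. Compounds were tested in duplicate at 10 μM final concentration. Activity is expressed as inhibition relative to control.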

For the next test, the target named is T3, Thromboxane A2 receptor (Homo sapiens, UniProt P21731).
T3 sequence (P21731 whole entry): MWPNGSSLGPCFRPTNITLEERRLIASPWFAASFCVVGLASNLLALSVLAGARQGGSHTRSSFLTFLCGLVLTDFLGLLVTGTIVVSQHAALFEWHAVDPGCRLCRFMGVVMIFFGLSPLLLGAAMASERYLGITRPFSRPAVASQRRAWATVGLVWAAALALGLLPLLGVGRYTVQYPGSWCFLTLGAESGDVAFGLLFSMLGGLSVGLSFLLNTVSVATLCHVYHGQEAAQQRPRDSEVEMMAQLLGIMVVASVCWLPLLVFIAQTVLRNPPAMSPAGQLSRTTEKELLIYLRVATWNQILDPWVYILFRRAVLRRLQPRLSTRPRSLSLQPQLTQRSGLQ
Description: Antagonist activity at human prostanoid TP2 receptor expressed in HEK293 cells assessed as inhibition of calcium flux after 30 to 40 mins by FLIPR assay. In kind it is functional, cell-based. In general terms: A change in cytosolic calcium serves as a functional read-out for many receptors and channels.

In test [3] the target is Prostaglandin E2 receptor EP2 subtype (Homo sapiens, UniProt P43116). Description: Inhibition of beta-arrestin binding to recombinant human prostanoid EP2 receptor expressed in HEK293 cell membranes by beta-lactamase complementation assay.
Test [4] addresses T4, Prostaglandin E2 receptor EP3 subtype (Homo sapiens, UniProt P43115).
T4 sequence (P43115 whole entry): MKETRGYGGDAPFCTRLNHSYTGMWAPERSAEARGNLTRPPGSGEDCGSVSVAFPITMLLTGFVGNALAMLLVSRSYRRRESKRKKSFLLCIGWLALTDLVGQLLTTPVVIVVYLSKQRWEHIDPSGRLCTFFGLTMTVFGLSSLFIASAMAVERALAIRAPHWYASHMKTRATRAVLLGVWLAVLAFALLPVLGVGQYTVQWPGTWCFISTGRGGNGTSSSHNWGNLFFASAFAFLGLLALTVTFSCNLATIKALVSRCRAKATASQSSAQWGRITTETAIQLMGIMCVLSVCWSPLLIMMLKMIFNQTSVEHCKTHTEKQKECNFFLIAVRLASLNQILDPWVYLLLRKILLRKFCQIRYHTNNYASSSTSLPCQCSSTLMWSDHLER
The experiment in a line: Antagonist activity at human prostanoid EP3 receptor expressed in HEK293 cells assessed as inhibition of PGE2-induced calcium flux after 60 mins by FLIPR assay. It counts as functional, cell-based.

The species entered for another test is Homo sapiens. The experiment in a line: Selectivity factor, ratio of IC50 for recombinant human prostanoid DP1 receptor to IC50 for recombinant human CRTH2 receptor. Summed up:
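hDP₁ IC₅₀ came from competitive [³H]PGD₂ binding on CHO cells stably overexpressing recombinant hDP₁. hCRTh2 IC₅₀ came from [³H]PGD₂ (2.5 nM) displacement on membranes of HEK-293 cells stably expressing hCRTh2, incubated 90 min at room temperature, filtered and counted. f_Sel = IC₅₀(hDP₁)/IC₅₀(hCRTh2).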

For test [5], the target named is T5, Prostaglandin D2 receptor 2 (Homo sapiens, UniProt Q9Y5Y4).
T5 sequence (Q9Y5Y4 whole entry): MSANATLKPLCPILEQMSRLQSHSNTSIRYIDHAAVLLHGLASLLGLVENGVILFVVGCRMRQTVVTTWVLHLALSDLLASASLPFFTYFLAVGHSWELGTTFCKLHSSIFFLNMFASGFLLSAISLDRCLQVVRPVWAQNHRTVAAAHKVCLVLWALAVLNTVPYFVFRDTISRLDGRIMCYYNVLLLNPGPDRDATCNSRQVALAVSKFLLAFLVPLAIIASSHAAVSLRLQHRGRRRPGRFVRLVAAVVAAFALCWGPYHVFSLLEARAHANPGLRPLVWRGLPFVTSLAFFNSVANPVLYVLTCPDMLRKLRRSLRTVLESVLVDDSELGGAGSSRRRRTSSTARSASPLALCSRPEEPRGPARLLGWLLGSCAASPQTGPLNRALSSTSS
Description: Antagonist activity at human CRTH2 receptor expressed in HEK293 cells assessed as inhibition of PGD2-induced calcium flux after 5 mins by FLIPR assay. It counts as functional, cell-based. Summed up:
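HEK-293 cells stably expressing hCRTh2 were loaded with 4 μM Fluo-4 AM for 40 min at 37 °C in HBSS/20 mM HEPES pH 7.2. Compound was added 5 min before 50 nM PGD2 (final) in buffer with 0.05% BSA. Peak fluorescence was normalised to no-antagonist control after baseline subtraction; IC50 from four-parameter fit.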

For test [6], the target named is T5, Prostaglandin D2 receptor 2. The experiment in a line: Displacement of [3H]PGD2 from recombinant human CRTH2 receptor expressed in HEK293 cell membranes after 90 mins by scintillation counting analysis. The method in brief:
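Membranes from HEK293 cells expressing hCRTH2 (80 μg protein/well) in Tris pH 7.4 buffer with NaCl, EDTA, 0.1% BSA were incubated with 2.5 nM [3H]PGD2 for 90 min at room temperature. Nonspecific binding was defined with 10 μM PGD2. Samples were filtered on PEI-soaked GF/C and read by scintillation counting.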
For orientation: Displacement assays read how much labelled ligand stays bound in the presence of the test substance.

pIC50: −log10 of the molar value.

Prostaglandin E2 receptor EP2 subtype, sequence (P43116 whole entry): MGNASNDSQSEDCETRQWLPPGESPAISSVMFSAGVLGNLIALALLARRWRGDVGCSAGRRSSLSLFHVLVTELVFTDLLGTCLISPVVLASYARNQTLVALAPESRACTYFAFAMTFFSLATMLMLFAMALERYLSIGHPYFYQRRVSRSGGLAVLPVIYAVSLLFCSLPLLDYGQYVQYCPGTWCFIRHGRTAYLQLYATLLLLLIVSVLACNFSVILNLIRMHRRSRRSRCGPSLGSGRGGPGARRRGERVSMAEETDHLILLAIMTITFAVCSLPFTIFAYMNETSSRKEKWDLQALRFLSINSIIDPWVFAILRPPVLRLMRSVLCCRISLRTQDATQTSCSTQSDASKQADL

As to `O=C(O)Cn1c2c(c3cc(F)ccc31)CN(C(=O)Cc1cccc3ccccc13)CC2`, the pIC50 is under 5.00 in test [1]; under 4.60 on Thromboxane A2 receptor; under 5.00 in test [3]; under 4.60 in test [4]; 7.15 in test [5]; 8.40 in test [6]. In test [2], this compound had an Activity of under 30%. Moreover, the Ratio IC50 in the test listed under Homo sapiens was over 2500.
As to `O=C(O)Cn1c2c(c3ccccc31)CN(C(=O)c1cccc3ccccc13)CC2`, the pIC50 in test [1] is under 5.00; on Thromboxane A2 receptor it was under 4.60; in test [3], 5.18; in test [4], under 4.60; in test [5], 7.52; in test [6], 8.05. In addition, the Activity in test [2] was under 30%. Besides, the Ratio IC50 in the test filed under Homo sapiens was determined as 87.
With `O=C(O)Cn1c2c(c3ccccc31)CN(C(=O)c1ccccc1)CC2`, the values for the pIC50 in test [1] and in test [4] were under 5.00 and under 4.60, respectively. In test [2], this compound yielded an Activity of under 30%. Besides, the Ratio IC50 in the test filed under Homo sapiens was over 580.
Take `Cc1ccc2c(c1)c1c(n2CC(=O)O)CCN(C(=O)c2cccc3ccccc23)C1`: the pIC50 in test [1] was under 5.00; at Thromboxane A2 receptor, under 4.60; in test [3], under 5.00; in test [4] it was under 4.60; in test [5], 7.22; in test [6], 8.30. For the same compound, in test [2], the Activity is under 30%. Further, the Ratio IC50 in the test listed under Homo sapiens stood at 540.
As for `CCc1ccc(-c2ccc(C(=O)N3CCc4c(c5ccccc5n4CC(=O)O)C3)cc2)cc1`, the pIC50 in test [1] is under 5.00; at Thromboxane A2 receptor, under 4.60; in test [3], 5.19; in test [4], under 4.60; in test [5], 6.72; in test [6], 8.40. The Activity in test [2] is under 30%. In addition, in the test listed under Homo sapiens, the Ratio IC50 amounted to 195.
Consider `O=C(O)Cn1c2c(c3cc(F)ccc31)CN(C(=O)c1cccc(Cl)c1)CC2`, for which the pIC50 in test [1] was under 5.00; at Thromboxane A2 receptor, under 4.60; in test [3], under 5.00; in test [4] it was under 4.60; in test [5], 7.40; in test [6], 8.05. Moreover, the Activity in test [2] is under 30%. In the test listed under Homo sapiens, the Ratio IC50 was over 1100.
In the case of `O=C(O)Cn1c2c(c3cc(F)ccc31)CN(C(=O)c1cccc3ccccc13)CC2` [SETIPIPRANT], the pIC50 in test [1] is under 5.00; at Thromboxane A2 receptor, under 4.60; in test [3] it was 5.59; in test [4] it was under 4.60; in test [5] it was 7.52; in test [6], 8.22. This compound came in with an Activity in test [2] of under 30%. In addition, in the test listed under Homo sapiens, the Ratio IC50 worked out at 215.
Regarding `CCc1ccc(-c2ccc(C(=O)N3CCc4c(c5cccc(Cl)c5n4CC(=O)O)C3)cc2)cc1`, the pIC50 in test [1] was under 5.00; on Thromboxane A2 receptor, under 4.60; in test [3], under 5.00; in test [4], under 4.60; in test [5], 5.59; in test [6], 7.64. In test [2], this compound showed an Activity of under 30%. The Ratio IC50 in the test listed under Homo sapiens is 5.2.
On to `O=C(O)Cn1c2c(c3cc(F)ccc31)CN(C(=O)c1cccs1)CC2`, for which the pIC50 in test [1] was under 5.00; at Thromboxane A2 receptor, under 4.60; in test [3], under 5.00; in test [4], under 4.60; in test [5] it was 7.40; in test [6] it was 8.40. The Activity in test [2] was under 30%. Moreover, the Ratio IC50 in the test filed under Homo sapiens is over 2500.
In the case of `O=C(O)Cn1c2c(c3ccccc31)CN(C(=O)C1CCCCC1)CC2`, the pIC50 in test [1] is under 5.00; at Thromboxane A2 receptor it was under 4.60; in test [4], under 4.60; in test [5] it was 6.70; in test [6] it was 7.15. Besides, the Activity in test [2] was under 30%.
Consider `O=C(O)Cn1c2c(c3cc(F)ccc31)CN(C(=O)CCc1cccc3ccccc13)CC2`, for which the pIC50 in test [1] was under 5.00; at Thromboxane A2 receptor, under 4.60; in test [3], 5.02; in test [4], under 4.60; in test [5], 7.19; in test [6], 8.00. In addition, the Activity in test [2] is under 30%. In addition, in the test filed under Homo sapiens, the Ratio IC50 is over 1000.
For `COc1ccc2c(c1)c1c(n2CC(=O)O)CCN(C(=O)c2ccccc2)C1`, the pIC50 was under 5.00 in test [1], under 4.60 at Thromboxane A2 receptor, under 4.60 in test [4] and 7.21 in test [6]. The Activity in test [2] is under 30%.
`O=C(O)Cn1c2c(c3cc(Cl)ccc31)CN(C(=O)c1cccc3ccccc13)CC2`: the pIC50 in test [1] is under 5.00; on Thromboxane A2 receptor, under 4.60; in test [3], 5.13; in test [4], under 4.60; in test [5], 7.52; in test [6] it was 8.40. In test [2], this compound had an Activity of under 30%. Besides, the Ratio IC50 in the test listed under Homo sapiens amounted to 230.
Regarding `O=C(O)Cn1c2c(c3cc(C(F)(F)F)ccc31)CN(C(=O)c1ccccc1)CC2`, the pIC50 is under 5.00 in test [1]; under 4.60 at Thromboxane A2 receptor; under 5.00 in test [3]; under 4.60 in test [4]; 7.30 in test [5]; 8.05 in test [6]. The compound further returned an Activity in test [2] of under 30%. In the test filed under Homo sapiens, the Ratio IC50 is over 1100.
As to `O=C(O)Cn1c2c(c3ccccc31)CN(C(=O)c1cccc(Cl)c1)CC2`, the pIC50 is under 5.00 in test [1]; under 4.60 on Thromboxane A2 receptor; under 5.00 in test [3]; under 4.60 in test [4]; 7.15 in test [5]; 8.00 in test [6]. In test [2], the Activity is under 30%. Besides, the Ratio IC50 in the test filed under Homo sapiens is over 1000.
As to `CC(C)c1ccc2c(c1)c1c(n2CC(=O)O)CCN(C(=O)c2ccccc2)C1`, the pIC50 in test [1] is under 5.00; at Thromboxane A2 receptor, under 4.60; in test [4], under 4.60; in test [6] it was 7.38. The same compound yielded an Activity in test [2] of under 30%.

As a reminder, the pIC50 is the negative decadic logarithm of the IC50, by convention in mol/L.
